# Assay results as given in PMC3215888 (Cancer Chemotherapy and Pharmacology, 2011).
# pIC50: −log10 of the molar value. Values joined by “and” are separate entries in the source; they are usually repeats but may differ in a detail not shown here. Equal values may be shown once. Read-outs that look alike come from different tables or passages of the source.
# How the values were obtained:
# [1] = tested on: SMS-KCNR neuroblastoma cell line; assay: DIMSCAN in vitro testing, 96 h; format: cell-based; details: for pIC50: 96 h
# Method in brief: (§1)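 Neuroblastoma and Ewing sarcoma lines, STR-verified and maintained as in the originators' reports. Exposed for 96 h to test compound (DMSO stock diluted in medium) at 1 nM–10 μM. Viable cells quantified by fluorescein diacetate fluorescence with DIMSCAN digital image microscopy. Absolute IC50 = concentration giving 50% growth inhibition vs controls. Relative IC50 = concentration giving 50% of the maximum inhibitory effect.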
# [2] = tested on: ALL-8 ALL T-cell xenograft; assay: ALL xenograft; format: in vivo, mice
# Method in brief: (§2)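 Female NOD/scid mice inoculated intravenously with leukemia cells, 8 per group. Test compound suspended in 10% 2-hydroxypropyl-β-cyclodextrin/1% sodium bicarbonate in water. Given by oral gavage twice daily, 5 days weekly for 3 weeks, at 20.8, 10.4, 5.2 or 2.6 mg/kg. Blood %hCD45 of leukocytes tracked; event = hCD45 reaching 25%. EFS by Kaplan–Meier, exact log-rank vs controls. Median group response from individual scores.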
# [3] = tested on: OS-1 Osteosarcoma xenograft; format: in vivo, mice
# Method in brief: (§3)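 Female CB17 scid mice bearing subcutaneous tumors, 10 per group. Dosed by oral gavage twice daily, 5 days weekly for 6 weeks, at 20.8, 10.4, 5.2 or 2.6 mg/kg, in 10% 2-hydroxypropyl-β-cyclodextrin/1% sodium bicarbonate. Event = quadrupled tumor volume; EFS by Kaplan–Meier, exact log-rank test. Per-mouse scores PD/SD/PR (≥50% regression)/CR (<0.10 cm3)/MCR; group median reported. PR, CR and MCR count as objective responses.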
# [4] = tested on: NB-SD Neuroblastoma xenograft; format: in vivo, mice
# Method in brief: as §3
# ALL xenograft models = assay: Objective responses across the ALL xenograft panel; format: in vivo, mice
# Method in brief: as §2
# Ewing sarcoma cell lines = assay: DIMSCAN in vitro testing, 96 h, Ewing panel; format: cell-based
# Method in brief: as §1
# [5] = Plasma pharmacokinetics after a single oral dose, LC/MS/MS; format: in vivo, non-tumored scid mice; details: scid, mouse
# [6] = tested on: NB-1643 Neuroblastoma xenograft; format: in vivo, mice
# Method in brief: as §3
# [7] = tested on: PPTP in vivo xenograft models; assay: Objective responses by AURKA copy number; design: species or system mice; details: MTD
# [8] = tested on: SK-N-BE(2) neuroblastoma cell line; assay: DIMSCAN in vitro testing, 96 h; format: cell-based; details: minimum T/C
# Method in brief: as §1
# [9] = tested on: SK-N-BE(1) neuroblastoma cell line; assay: DIMSCAN in vitro testing, 96 h; format: cell-based; details: for pIC50: Neuroblastoma cell, 96 h
compound,measurement,setting,value
COc1cc(Nc2ncc3c(n2)-c2ccc(Cl)cc2C(c2c(F)cccc2OC)=NC3)ccc1C(=O)O [MLN8237],pIC50,[1]; read-out: Absolute IC50,8.00
same,pIC50,[1]; read-out: Relative IC50,8.05
same,Ymin,[1]; minimum T/C,6.6%
same,EFS T/C,[2]; 2.6 mg/kg,1.8
same,EFS activity,[2]; 2.6 mg/kg,Low
same,Estimate of median time to event,[2]; 2.6 mg/kg,23.0 days
same,Median group response,[2]; 2.6 mg/kg,"PD2 (if the TGD value >1.5, the mouse was considered PD2)"
same,Response activity,[2]; 2.6 mg/kg,Int
same,Median RTV/hCD45 at end of study,[2]; 2.6 mg/kg,>25%
same,EFS T/C,[2]; 5.2 mg/kg,2.5
same,EFS activity,[2]; 5.2 mg/kg,Int
same,Estimate of median time to event,[2]; 5.2 mg/kg,31.6 days
same,Response activity,[2]; 5.2 mg/kg,High
same,Median RTV/hCD45 at end of study,[2]; 5.2 mg/kg,>25%
same,EFS T/C,[2]; 10.4 mg/kg,>3.3
same,EFS activity,[2]; 10.4 mg/kg,Int
same,Response activity,[2]; 10.4 mg/kg,High
same,Median RTV/hCD45 at end of study,[2]; 10.4 mg/kg,6.2%
same,EFS T/C,[2]; 20.8 mg/kg,>3.3
same,EFS activity,[2]; 20.8 mg/kg,High
same,Median group response,[2]; 20.8 mg/kg,MCR
same,Response activity,[2]; 20.8 mg/kg,High
same,Median RTV/hCD45 at end of study,[2]; 20.8 mg/kg,0.2%
same,EFS T/C,[3]; 2.6 mg/kg,>1.5
same,Median group response,[3]; 2.6 mg/kg,"PD2 (if the TGD value >1.5, the mouse was considered PD2)"
same,Response activity,[3]; 2.6 mg/kg,Int
same,Tumor volume T/C,[3]; 2.6 mg/kg,0.75
same,Median RTV/hCD45 at end of study,[3]; 2.6 mg/kg,3.5
same,EFS T/C,[3]; 5.2 mg/kg,>1.5
same,Median group response,[3]; 5.2 mg/kg,"PD2 (if the TGD value >1.5, the mouse was considered PD2)"
same,Response activity,[3]; 5.2 mg/kg,Int
same,Tumor volume T/C,[3]; 5.2 mg/kg,0.70
same,Median RTV/hCD45 at end of study,[3]; 5.2 mg/kg,3.4
same,EFS T/C,[3]; 10.4 mg/kg,>1.5
same,Median group response,[3]; 10.4 mg/kg,"PD2 (if the TGD value >1.5, the mouse was considered PD2)"
same,Response activity,[3]; 10.4 mg/kg,Int
same,Tumor volume T/C,[3]; 10.4 mg/kg,0.56
same,Median RTV/hCD45 at end of study,[3]; 10.4 mg/kg,2.0
same,EFS T/C,[3]; 20.8 mg/kg,>1.5
same,Response activity,[3]; 20.8 mg/kg,Int
same,Tumor volume T/C,[3]; 20.8 mg/kg,0.45
same,Median RTV/hCD45 at end of study,[3]; 20.8 mg/kg,0.8
same,EFS T/C,[4]; 2.6 mg/kg,1.6
same,EFS activity,[4]; 2.6 mg/kg,Low
same,Estimate of median time to event,[4]; 2.6 mg/kg,15.2 days
same,Median group response,[4]; 2.6 mg/kg,"PD1 (if the TGD value ≤1.5, that mouse was considered PD1)"
same,Response activity,[4]; 2.6 mg/kg,Low
same,Tumor volume T/C,[4]; 2.6 mg/kg,0.59
same,Median RTV/hCD45 at end of study,[4]; 2.6 mg/kg,>4
same,EFS T/C,[4]; 5.2 mg/kg,2.2
same,EFS activity,[4]; 5.2 mg/kg,Int
same,Estimate of median time to event,[4]; 5.2 mg/kg,20.9 days
same,Median group response,[4]; 5.2 mg/kg,"PD2 (if the TGD value >1.5, the mouse was considered PD2)"
same,Response activity,[4]; 5.2 mg/kg,Int
same,Tumor volume T/C,[4]; 5.2 mg/kg,0.60
same,Median RTV/hCD45 at end of study,[4]; 5.2 mg/kg,>4
same,EFS T/C,[4]; 10.4 mg/kg,3.9
same,EFS activity,[4]; 10.4 mg/kg,Int
same,Estimate of median time to event,[4]; 10.4 mg/kg,37.5 days
same,Median group response,[4]; 10.4 mg/kg,"PD2 (if the TGD value >1.5, the mouse was considered PD2)"
same,Response activity,[4]; 10.4 mg/kg,Int
same,Tumor volume T/C,[4]; 10.4 mg/kg,0.50
same,Median RTV/hCD45 at end of study,[4]; 10.4 mg/kg,>4
same,EFS T/C,[4]; 20.8 mg/kg,>4.4
same,EFS activity,[4]; 20.8 mg/kg,High
same,Response activity,[4]; 20.8 mg/kg,Int
same,Tumor volume T/C,[4]; 20.8 mg/kg,0.47
same,Median RTV/hCD45 at end of study,[4]; 20.8 mg/kg,0.9
same,ALL xenografts classified as objective responses,"ALL xenograft models; 0.25MTD, three models",two out of three
same,response in ALL models,"ALL xenograft models; 0.5MTD, three models",CR in each of three ALL models
same,"ALL xenografts with objective responses, of 3 tested",ALL xenograft models; MTD 20.8 mg/kg,3
same,"median Ymin, Ewing cell lines",Ewing sarcoma cell lines; median of Ewing panel,11.4%
same,pIC50,"Ewing sarcoma cell lines; read-out: relative IC50 values, Ewing sarcoma cell lines",7.24
same,concentration at 12 h,"[5]; oral, 10 mg/kg",1200 nM
same,concentration at 12 h,"[5]; oral, 10.4 mg/kg",1200 nM
same,AUC(0-t),"[5]; po, 10 mg/kg",39 µM·h
same,Cmax,"[5]; po, 10 mg/kg, C max, single oral 10 mg/kg, mice",15800 nM
same,AUC(0-t),"[5]; po, 10.4 mg/kg",60.3 µM·h
same,Cmax,"[5]; po, 10.4 mg/kg",24800 nM
same,Tmax,"[5]; po, 10.4 mg/kg",30 min
same,AUC(0-t),"[5]; po, 20.8 mg/kg",78.4 µM·h
same,Tmax,"[5]; po, 20.8 mg/kg",30 min
same,concentration at 12 h,"[5]; po, 20.8 mg/kg",1800 nM
same,EFS T/C,[6]; 2.6 mg/kg,1.2
same,EFS activity,[6]; 2.6 mg/kg,Low
same,Estimate of median time to event,[6]; 2.6 mg/kg,20.3 days
same,Median group response,[6]; 2.6 mg/kg,"PD1 (if the TGD value ≤1.5, that mouse was considered PD1)"
same,Response activity,[6]; 2.6 mg/kg,Low
same,Tumor volume T/C,[6]; 2.6 mg/kg,1.01
same,Median RTV/hCD45 at end of study,[6]; 2.6 mg/kg,>4
same,EFS T/C,[6]; 5.2 mg/kg,>2.4
same,EFS activity,[6]; 5.2 mg/kg,High
same,Response activity,[6]; 5.2 mg/kg,High
same,Tumor volume T/C,[6]; 5.2 mg/kg,0.38
same,Median RTV/hCD45 at end of study,[6]; 5.2 mg/kg,0.4
same,EFS T/C,[6]; 10.4 mg/kg,>2.4
same,EFS activity,[6]; 10.4 mg/kg,High
same,Median group response,[6]; 10.4 mg/kg,MCR
same,Response activity,[6]; 10.4 mg/kg,High
same,Tumor volume T/C,[6]; 10.4 mg/kg,0.30
same,Median RTV/hCD45 at end of study,[6]; 10.4 mg/kg,0.0
same,EFS T/C,[6]; 20.8 mg/kg,>2.4
same,EFS activity,[6]; 20.8 mg/kg,High
same,Median group response,[6]; 20.8 mg/kg,MCR
same,Response activity,[6]; 20.8 mg/kg,High
same,Tumor volume T/C,[6]; 20.8 mg/kg,0.14
same,Median RTV/hCD45 at end of study,[6]; 20.8 mg/kg,0.0
same,objective responses in tumors with decreased AURKA copy number,[7],5/8
same,objective responses in tumors with increased AURKA gene copy number,[7],2/14 and 2
same,Ymin,[8],16.5%
same,pIC50,[9]; read-out: Absolute IC50,7.55
same,pIC50,[9]; read-out: Relative IC50,7.62
same,Ymin,"[9]; SK-N-BE(1), minimum T/C",4.0%
